Our source for the cytotoxicity values is ChEMBL document CHEMBL4513216, “Probing the Open Global Health Chemical Diversity Library for Multistage-Active Starting Points for Next-Generation Antimalarials” (ACS Infect Dis, 2020).

Each structure is given as a SMILES string.

A short description of this data set: Toxicity liver stage against HepG2, at 10uM. Conditions: human, HepG2-A16-CD81EGFP cells; read-out: INHIBITION
The data set is classed as cell-based. Details: test concentration 10 uM, cell line HepG2-A16-CD81EGFP. The method, boiled down:
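Uninfected HepG2-A16-CD81EGFP cells, 3 × 10^3 per well, 1536-well, plated on prespotted compound at 10 μM final, parasite-free screening media added to match infected plates; puromycin 10 μM positive, DMSO 0.5% negative; run in parallel with 48 h PbLuc assay at 37 °C, 5% CO2; viability by CellTiter-Glo luminescence, normalized to controls.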
For `COC(=O)c1ccccc1NC(=O)c1c(C)cn(C)c1CC(=O)O`, the cytotoxicity at 10 µM is -6.14%.

`CCc1c(C)sc2nc3n(CC(N)=O)nc(SC)n3c(=O)c12`: the cytotoxicity at 10 µM was -0.817%.

`O=C1CC(c2cccnc2)c2c(c(C(=O)O)cn2-c2ccccc2F)N1` (configuration not stated): the cytotoxicity at 10 µM came to 1.85%.

Regarding `Cc1cc(C)n(-c2ccnc(N3CCC(C(=O)N4CCCC4)CC3)n2)n1`, the cytotoxicity at 10 µM is -9.87%.

Regarding `COCC(=O)N1Cc2nccn2CC(Cn2ncccc2=O)C1` (configuration not stated), the cytotoxicity at 10 µM turned out to be 5.23%.

On to `Cc1cc2nc(SCC(=O)N3CCCC3)n(C)c(=O)c2[nH]1`, for which the cytotoxicity at 10 µM is 11.1%.

In the case of `CCOc1cc2c(cc1CCC(=O)O)CCC2`, the cytotoxicity at 10 µM was -4.63%.

With `COc1cccc(C2CC(=O)Nc3nc(N4CCCCC4)sc32)c1OC` (configuration not stated), the cytotoxicity at 10 µM came out at 10.4%.

As to `O=C(NCCN1CCCCC1)c1nc(-c2cccc3[nH]ccc23)no1`, the cytotoxicity at 10 µM worked out at 0.142%.

Take `CCc1cc(=O)[nH]c2nnc(SCC(=O)OC)n12`: the cytotoxicity at 10 µM is -16.6%.

With `CCC1=N[C@@]2(CC[C@@H]3CN(C(=O)NC(C)C)C[C@@H]32)C(=O)N1C`, the cytotoxicity at 10 µM is -18%.

As to `CCOc1ccc(N2CCCN=C2NC(=O)c2ccc(Cl)cc2)cc1`, the cytotoxicity at 10 µM is 8.1%.

As to `O=C(O)Cn1ccc2c(Cl)cccc21`, the cytotoxicity at 10 µM came out at 0.308%.

For the molecule `Oc1cc(C2CCCCN2Cc2cccs2)nc(-c2ccncc2)n1` (configuration not stated), the cytotoxicity at 10 µM came out at 7.78%.

For the molecule `COc1ccc(-c2cc3nc(CCNC(=O)CN(C)C)nn3cn2)cc1`, the cytotoxicity at 10 µM was 1.98%.

Turning to `Cc1cc(C)nc(Nc2cc(C)nc(C3CCN(C(=O)CO)C3)n2)n1` (configuration not stated), the cytotoxicity at 10 µM amounted to 5.34%.

Take `COc1ccccc1-c1ccc(C2CCCN(C(C)=O)C2)nc1` (configuration not stated): the cytotoxicity at 10 µM is -4.96%.

On to `CNC(=O)C1CN(c2ncccn2)CCN1Cc1ccccc1` (configuration not stated), for which the cytotoxicity at 10 µM was determined as 14.3%.

Consider `Cc1nc(C(=O)N2CCC(c3cc(CCO)n(C)n3)C2)co1` (configuration not stated), for which the cytotoxicity at 10 µM is -5.42%.

Turning to `CC(C)c1nc(O)c2nnn(C[C@@H]3CCCN(Cc4cccs4)C3)c2n1`, the cytotoxicity at 10 µM was determined as 1.76%.

As to `c1c[nH]c2nc(C3CCNC3)nc-2c1` (configuration not stated), the cytotoxicity at 10 µM came to 10.3%.

`CC(C)N(C)CC(=O)NCc1ccccc1N1CCN(C)CC1`: the cytotoxicity at 10 µM was -7.85%.

Regarding `Cc1nnc(NCCc2coc(-c3ccc(F)cc3)n2)c(C#N)c1C`, the cytotoxicity at 10 µM is -16.3%.

In the case of `Cc1ncc(S(=O)(=O)Nc2ccnn2C(C)C)[nH]1`, the cytotoxicity at 10 µM came out at 9.68%.

Turning to `Cc1noc(C)c1C(=O)N1CCC(n2cccn2)CC1`, the cytotoxicity at 10 µM was 3.82%.

Turning to `Cc1cnn(CCNCc2c(C)nn(C)c2Cl)c1`, the cytotoxicity at 10 µM is -15.3%.

As for `N#Cc1c(F)cccc1Nc1cnn(CC(=O)N2CCOCC2)c1`, the cytotoxicity at 10 µM stood at 2.2%.

Turning to `NC(=O)CNC1(c2ccc(Br)cc2)CCOCC1`, the cytotoxicity at 10 µM is -0.717%.

Consider `COc1cccc(C(O)CNC(=O)CC2CCCCC2)c1` (configuration not stated), for which the cytotoxicity at 10 µM is -2.11%.

Take `CC(=O)N1CCN(CC(=O)N2CCN(c3cccc(C)c3)CC2)CC1`: the cytotoxicity at 10 µM was -3.83%.

With `CN(Cc1noc(C2CC2)n1)C1CCN(Cc2nc(C3CC3)no2)C1` (configuration not stated), the cytotoxicity at 10 µM was -1.57%.

Take `CC(C)(C(=O)NCC(=O)NC1CC1)c1ccccc1F`: the cytotoxicity at 10 µM is -4.9%.

For the molecule `CCCc1noc(CN(C)Cc2ccc3c(c2)OCO3)n1`, the cytotoxicity at 10 µM is -11.1%.

For the molecule `CC(C)Nc1cccc(CNC(=O)N2CCC(N3CC=CC3)C2)c1` (configuration not stated), the cytotoxicity at 10 µM was 2.01%.

As to `CC(=O)Nc1cc2c(cc1C)OCO2`, the cytotoxicity at 10 µM was found to be 10.5%.

Turning to `CC(C)(C)OC(=O)N1CCN(S(C)(=O)=O)C2(CCCCC2)C1`, the cytotoxicity at 10 µM was 10.3%.

Turning to `CC(C)NC(=O)[C@@H]1C[C@H]2OCC[C@H]2N(Cc2ccc3ccccc3n2)C1`, the cytotoxicity at 10 µM is -66.8%.

Turning to `Cc1ccsc1C(=O)N1CCc2ncnc(NC(C)C)c2CC1`, the cytotoxicity at 10 µM is -79.3%.

Regarding `O=C(NCC1CC1)C1CN(C(=O)Nc2ccccc2)CC12CCOCC2` (configuration not stated), the cytotoxicity at 10 µM was -82.6%.

With `CS(=O)(=O)N1CC[C@@H]2[C@@H](CCC(=O)N2CCC2=CCCCC2)C1`, the cytotoxicity at 10 µM was -5.64%.

Regarding `Cc1cccc(CN2CCN(C(=O)c3cnc(C)[nH]c3=O)CC2)c1`, the cytotoxicity at 10 µM is -3.32%.

Consider `CCN1CCC(N2C[C@H]3OC(=O)N(CCc4cccc(Cl)c4)[C@H]3C2)CC1`, for which the cytotoxicity at 10 µM is -5.4%.

On to `Cc1ccc(C)c2c(=O)cc(CN3CC[C@@H](N)[C@H](O)C3)[nH]c12`, for which the cytotoxicity at 10 µM stood at 8.24%.

As for `CSCCN1CCN(c2nc(N)ncc2C)CC1`, the cytotoxicity at 10 µM turned out to be 1.54%.

`COCCN(C)C[C@@H]1CN(C(=O)c2ccc(SC)cc2)C[C@@H]1CO`: the cytotoxicity at 10 µM was 4.44%.

For `c1cncc(-c2noc(CCNc3ncnc4c3CCNCC4)n2)c1`, the cytotoxicity at 10 µM was 3.38%.

As for `Cc1cc(C)cc(-c2cc(C3CCOC3)c(C#N)c(N)n2)c1` (configuration not stated), the cytotoxicity at 10 µM worked out at 1.44%.

Regarding `CCCN1CCC(NN2CCN(C)CC2)CC1`, the cytotoxicity at 10 µM was -2.38%.

For `CC(C)CCN1CC2(CCCN(C(=O)CNC(=O)N(C)C)C2)CCC1=O` (configuration not stated), the cytotoxicity at 10 µM was found to be 9.94%.

Regarding `Cc1nc2c(N(CCC(N)=O)CCc3ccccc3)ncnc2o1`, the cytotoxicity at 10 µM came out at 4.6%.

On to `CN(Cc1cc[nH]n1)C(=O)c1cn(Cc2c(F)cccc2F)nn1`, for which the cytotoxicity at 10 µM is 7.29%.

With `Cc1ccc(O)c(C(=O)N2C[C@@H](C(=O)O)[C@H](c3ccccc3)C2)c1`, the cytotoxicity at 10 µM is 0.00559%.

For `CN(C)CCN(CC1CCCO1)S(=O)(=O)NCc1ccccc1` (configuration not stated), the cytotoxicity at 10 µM was 0.666%.

On to `COc1ccc(-n2c(CO)nc3ccccc32)cc1CO`, for which the cytotoxicity at 10 µM was determined as 1.78%.

Turning to `COc1ccc(CN(Cc2cnn(C)c2)CC(C)C)cn1`, the cytotoxicity at 10 µM is -18.4%.

As to `Cc1ccc(C(C(=O)N2CC(c3ccccn3)C2)N(C)C)cc1` (configuration not stated), the cytotoxicity at 10 µM is -9.82%.

On to `CCNc1ncc(C(=O)NCCCc2ccncc2)cn1`, for which the cytotoxicity at 10 µM was found to be 0.562%.

For the molecule `Cc1ccc(Oc2ncccc2CNC(=O)NC2CCCCC2)cn1`, the cytotoxicity at 10 µM was -3.01%.

`CC(C)C(=O)N1CCN(C(=O)c2cc(C(C)C)no2)[C@H]2CS(=O)(=O)C[C@H]21`: the cytotoxicity at 10 µM was -9.43%.

Regarding `CN1CCC(C2CCN(Cc3cccc(-n4cccn4)c3)CC2)C1` (configuration not stated), the cytotoxicity at 10 µM is -6.15%.

As for `CCN(Cc1c(C)nn(C)c1C)C(=O)C1COc2ccccc2C1` (configuration not stated), the cytotoxicity at 10 µM was -0.91%.

For `CCC(=O)N1CCN(Cc2cc(-c3ccncc3)nn2C)CC1`, the cytotoxicity at 10 µM is 4.24%.

As for `COc1cc(CNCc2ccnc(N3CCOCC3)c2)cc(OC)c1`, the cytotoxicity at 10 µM stood at 6.1%.

`CC(Cn1ccnc1)NC(=O)C1(c2cccc(Cl)c2)CC1` (configuration not stated): the cytotoxicity at 10 µM is -19.3%.

`CC(C)c1nc(CN2CCCC2c2cnn(C)c2)cs1` (configuration not stated): the cytotoxicity at 10 µM came to 0.0791%.

Turning to `Cc1ccc(-c2nnc(CN3CCOC(Cn4cncn4)C3)o2)cc1` (configuration not stated), the cytotoxicity at 10 µM is -10.2%.

As to `CCc1nc(CN(C(C)=O)C2CCN(CCc3ccccc3)C2)no1` (configuration not stated), the cytotoxicity at 10 µM was -2.18%.

`CN(CCC(=O)N1CCc2sccc2C1)Cc1cnn(C)c1`: the cytotoxicity at 10 µM is -18.6%.

For `CN(CCC(=O)N1CCc2sccc2C1)Cc1cc(Br)cs1`, the cytotoxicity at 10 µM is -14.8%.

For the molecule `Cc1noc(C)c1CC(=O)N1CCc2sccc2C1`, the cytotoxicity at 10 µM was -18.4%.

For the molecule `O=C(NCCN1C(=O)c2ccccc2C1=O)c1scnc1Cl`, the cytotoxicity at 10 µM is -12.3%.

For `Cc1ccc(C(=O)N2CCN(Cc3cccs3)CC2)n1C`, the cytotoxicity at 10 µM is -5.37%.

`Cc1cc(C)n(CC2CCCN2C(=O)c2ccc3nnc(C)n3c2)n1` (configuration not stated): the cytotoxicity at 10 µM is -3.6%.

With `COc1ccc(N2CCN(C(=O)NC(C)c3nncn3C)CC2)cc1` (configuration not stated), the cytotoxicity at 10 µM was -7.12%.

Regarding `Cc1cc(NC(=O)CN2CCCC2c2noc(C3CC3)n2)n(C)n1` (configuration not stated), the cytotoxicity at 10 µM is -1.16%.

As for `COc1cc(C(=O)N2CCCC(n3ccnc3)C2)cc2c1OCCO2` (configuration not stated), the cytotoxicity at 10 µM was -5.28%.

For `CC(=O)Nc1nc(C(=O)NCc2ccc(N3CCOCC3)nc2)cs1`, the cytotoxicity at 10 µM was -14%.

As for `COc1c(CNCc2ccnc(N3CCOCC3)c2)c(C)nn1C`, the cytotoxicity at 10 µM is -1.82%.

As for `O=C(c1ccc(OCC2CC2)nc1)N1CCCC(n2ccnc2)C1` (configuration not stated), the cytotoxicity at 10 µM was -9.16%.

Regarding `CCCNC(=O)CCC(=O)Nc1ccc(-n2cncn2)c(F)c1`, the cytotoxicity at 10 µM stood at 1.94%.

Regarding `Cc1cnn(CCNCc2nc(COc3ccc(F)cc3)no2)c1`, the cytotoxicity at 10 µM was -5.61%.

As for `Cc1nc(C2CCCN2CC(=O)N2CCCc3ccccc32)no1` (configuration not stated), the cytotoxicity at 10 µM was -8.7%.

Take `O=C(NCc1ccccn1)N(Cc1ccc(F)cc1F)C1CC1`: the cytotoxicity at 10 µM was -17.5%.

Regarding `N#Cc1ccccc1N1CCCN(C(=O)CCn2cccn2)CC1`, the cytotoxicity at 10 µM was -13.1%.

For `Cc1noc(C2CCN(Cc3cc(=O)n(C)c(=O)n3C)CC2)n1`, the cytotoxicity at 10 µM was -2.57%.

`Cc1cc(C)n(CC2CCCN2CC(=O)N(C)C)n1` (configuration not stated): the cytotoxicity at 10 µM was -7.86%.

For the molecule `Cc1ccsc1CNc1cc(N2CCCC2CO)ncn1` (configuration not stated), the cytotoxicity at 10 µM was -2.45%.

On to `Cc1nc(CN2CCCC(N(C)Cc3nnsc3Cl)C2)no1` (configuration not stated), for which the cytotoxicity at 10 µM was -4.36%.

For the molecule `Cn1ccnc1Sc1ccc(N)cn1`, the cytotoxicity at 10 µM worked out at 3.08%.

For the molecule `Cc1ccc(CN(Cc2c[nH]cn2)C2CC(C)(C)NC(C)(C)C2)o1`, the cytotoxicity at 10 µM was -0.105%.

In the case of `O=C([C@H]1C[C@H]2OCC[C@H]2N(Cc2ccoc2)C1)N1CCCO1`, the cytotoxicity at 10 µM is -69.8%.

Take `NCC(=O)N1CCC(c2ccnc(Nc3cc(C(F)(F)F)ccn3)n2)C1` (configuration not stated): the cytotoxicity at 10 µM came to 9.83%.

With `Cc1nc(CN2C(=O)CCC23CCN(Cc2ccccn2)CC3)cs1`, the cytotoxicity at 10 µM was -2.71%.

For `CN1CCN(CC2CN(CC3CC3)Cc3nccn3C2)CC1` (configuration not stated), the cytotoxicity at 10 µM was -76.1%.

`CC(=O)N1CCO[C@H]2[C@H](OCCCn3cccn3)CC[C@@H]21`: the cytotoxicity at 10 µM was found to be 7.16%.

Regarding `COc1cccc(-c2n[nH]cc2CNC2CCC(O)CC2)c1` (configuration not stated), the cytotoxicity at 10 µM is -0.874%.

On to `CCS(=O)(=O)N1CCC2(CN(c3cccc(F)c3)C(=O)CN2C)C1` (configuration not stated), for which the cytotoxicity at 10 µM was -74.4%.
